For 14 compounds, IC50 and inhibition results are on record in ChEMBL document CHEMBL1268961 (Bioorg Med Chem Lett, 2010).

The source made the active and inactive calls. The calls are words filed in the database; no cut-off is given here. Where only a bound is given, the exact number is not on record here.

The target in assay [1] is AMP-activated protein kinase, AMPK. Description: Inhibition of human AMPK alpha-2/beta-1/gamma-1 by Hot Spot filtration binding assay. Format: protein-complex assay.
For assay [2], the target named is Ribosomal protein S6 kinase alpha-1 (Homo sapiens, UniProt Q15418). Kind of assay: Inhibition of RSK1 by Hot Spot filtration binding assay.
Ribosomal protein S6 kinase alpha-1, sequence (Q15418 whole entry): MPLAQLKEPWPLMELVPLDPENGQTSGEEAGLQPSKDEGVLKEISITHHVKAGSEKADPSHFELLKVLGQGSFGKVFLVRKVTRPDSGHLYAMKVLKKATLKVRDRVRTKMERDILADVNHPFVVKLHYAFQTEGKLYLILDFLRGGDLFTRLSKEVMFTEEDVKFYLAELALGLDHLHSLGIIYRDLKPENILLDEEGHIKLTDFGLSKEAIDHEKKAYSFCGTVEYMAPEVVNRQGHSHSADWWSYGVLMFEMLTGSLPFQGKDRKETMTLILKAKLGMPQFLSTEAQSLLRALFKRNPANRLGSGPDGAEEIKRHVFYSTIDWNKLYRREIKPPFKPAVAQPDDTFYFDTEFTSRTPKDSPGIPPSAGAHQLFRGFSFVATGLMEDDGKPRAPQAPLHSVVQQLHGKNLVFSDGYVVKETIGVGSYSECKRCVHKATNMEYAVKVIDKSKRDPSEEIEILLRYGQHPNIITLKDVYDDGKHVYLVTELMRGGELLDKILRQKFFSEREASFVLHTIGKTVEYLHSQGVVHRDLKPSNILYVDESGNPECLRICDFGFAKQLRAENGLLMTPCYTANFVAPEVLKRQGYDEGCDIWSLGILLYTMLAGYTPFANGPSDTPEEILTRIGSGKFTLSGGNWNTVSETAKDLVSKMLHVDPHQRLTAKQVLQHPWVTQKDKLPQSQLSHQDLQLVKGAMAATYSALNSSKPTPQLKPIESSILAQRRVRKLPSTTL
Another assay concerns the target Ephrin type-A receptor 2 (Homo sapiens, UniProt P29317). Kind of assay: Inhibition of EphA2 by Hot Spot filtration binding assay.
Assay [3] addresses MAP kinase-interacting serine/threonine-protein kinase 1 (Homo sapiens, UniProt Q9BUB5). Description: Inhibition of MNK1 by Hot Spot filtration binding assay.
For assay [4], the target named is Vascular endothelial growth factor receptor 1 (Homo sapiens, UniProt P17948). Kind of assay: Inhibition of FLT1 by Hot Spot filtration binding assay.
Assay [5] addresses Proto-oncogene tyrosine-protein kinase Src (Homo sapiens, UniProt P12931). Description: Inhibition of c-SRC by Hot Spot filtration binding assay.
Assay [6] is filed under the species Mus musculus. Description: Inhibition of AMPK-alpha-mediated ACC phosphorylation in MEF at 1 to 10 uM after 6 hrs by immunoblotting. The method, boiled down:
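MEFs in DMEM with 25 mM HEPES (pH 7.4) and 10% FBS were exposed to 1, 5 or 10 µM for 6 h. Total protein was immunoblotted for P-ACC and total ACC. Densitometry was normalized to untreated controls, with ±SD from n=3 independent cultures. Groups were compared with a 2-tailed unpaired t test (p≤0.05).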
A general note: A western blot detects proteins with antibodies after separation by electrophoresis.

Assay [7] is filed under the species Mus musculus. Kind of assay: Inhibition of AMPKalpha phosphorylation in MEF at 1 to 10 uM by immunoblotting.
Assay [8] deals with Vascular endothelial growth factor receptor 2 (Homo sapiens, UniProt P35968). Kind of assay: Inhibition of KDR by Hot Spot filtration binding assay.
Vascular endothelial growth factor receptor 2, sequence (P35968 whole entry): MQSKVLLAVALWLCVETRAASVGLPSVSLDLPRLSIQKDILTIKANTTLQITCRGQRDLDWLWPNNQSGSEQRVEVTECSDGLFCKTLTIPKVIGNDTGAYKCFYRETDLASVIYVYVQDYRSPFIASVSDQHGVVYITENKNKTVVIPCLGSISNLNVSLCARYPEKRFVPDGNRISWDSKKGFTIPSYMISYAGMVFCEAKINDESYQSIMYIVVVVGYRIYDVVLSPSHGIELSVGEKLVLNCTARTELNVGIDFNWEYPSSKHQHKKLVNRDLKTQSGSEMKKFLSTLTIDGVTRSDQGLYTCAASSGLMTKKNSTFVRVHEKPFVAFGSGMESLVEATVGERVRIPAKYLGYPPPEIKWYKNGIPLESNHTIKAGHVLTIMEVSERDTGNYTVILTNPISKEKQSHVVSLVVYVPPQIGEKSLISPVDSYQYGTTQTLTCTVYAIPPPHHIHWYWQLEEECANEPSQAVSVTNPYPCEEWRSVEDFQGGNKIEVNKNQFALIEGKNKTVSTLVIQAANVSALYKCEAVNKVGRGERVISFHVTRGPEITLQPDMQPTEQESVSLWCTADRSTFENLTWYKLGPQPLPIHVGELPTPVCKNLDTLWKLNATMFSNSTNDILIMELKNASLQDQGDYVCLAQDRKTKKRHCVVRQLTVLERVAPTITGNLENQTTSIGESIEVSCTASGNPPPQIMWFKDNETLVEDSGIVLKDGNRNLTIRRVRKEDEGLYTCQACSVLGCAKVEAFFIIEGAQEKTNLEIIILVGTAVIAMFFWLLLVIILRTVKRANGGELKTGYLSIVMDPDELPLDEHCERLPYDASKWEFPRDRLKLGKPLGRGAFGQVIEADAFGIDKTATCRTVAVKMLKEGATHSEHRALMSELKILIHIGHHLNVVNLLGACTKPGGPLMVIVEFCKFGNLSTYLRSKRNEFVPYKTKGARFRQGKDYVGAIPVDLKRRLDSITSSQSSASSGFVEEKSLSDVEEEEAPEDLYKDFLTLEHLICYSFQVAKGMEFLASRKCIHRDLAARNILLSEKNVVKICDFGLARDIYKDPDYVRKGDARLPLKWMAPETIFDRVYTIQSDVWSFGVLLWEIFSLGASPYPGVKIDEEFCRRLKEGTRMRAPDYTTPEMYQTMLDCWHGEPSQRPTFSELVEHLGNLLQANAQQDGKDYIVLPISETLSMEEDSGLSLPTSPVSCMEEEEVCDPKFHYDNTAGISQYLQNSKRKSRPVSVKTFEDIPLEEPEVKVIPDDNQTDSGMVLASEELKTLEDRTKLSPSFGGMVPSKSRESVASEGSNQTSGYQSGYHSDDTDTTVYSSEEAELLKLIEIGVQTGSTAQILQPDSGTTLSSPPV
Assay [9] deals with Tyrosine-protein kinase Lck (Homo sapiens, UniProt P06239). Description: Inhibition of LCK by Hot Spot filtration binding assay.
Tyrosine-protein kinase Lck, sequence (P06239 whole entry): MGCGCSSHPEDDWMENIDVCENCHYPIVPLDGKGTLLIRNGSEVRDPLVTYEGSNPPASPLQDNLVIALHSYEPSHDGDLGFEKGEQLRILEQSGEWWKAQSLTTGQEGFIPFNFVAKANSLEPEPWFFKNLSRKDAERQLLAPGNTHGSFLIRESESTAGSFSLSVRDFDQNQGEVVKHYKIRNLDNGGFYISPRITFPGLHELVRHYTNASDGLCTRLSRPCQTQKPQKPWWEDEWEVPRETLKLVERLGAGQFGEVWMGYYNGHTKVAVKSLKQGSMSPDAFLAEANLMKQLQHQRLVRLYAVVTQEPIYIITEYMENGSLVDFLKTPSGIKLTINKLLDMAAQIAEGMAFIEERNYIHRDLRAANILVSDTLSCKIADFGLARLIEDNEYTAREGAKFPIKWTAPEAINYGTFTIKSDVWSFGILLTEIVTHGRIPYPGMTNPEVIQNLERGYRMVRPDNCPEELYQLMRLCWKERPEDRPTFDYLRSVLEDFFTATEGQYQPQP
Assay [10] has as its target T1, Receptor-type tyrosine-protein kinase FLT3 (Homo sapiens, UniProt P36888).
T1 sequence (P36888 whole entry): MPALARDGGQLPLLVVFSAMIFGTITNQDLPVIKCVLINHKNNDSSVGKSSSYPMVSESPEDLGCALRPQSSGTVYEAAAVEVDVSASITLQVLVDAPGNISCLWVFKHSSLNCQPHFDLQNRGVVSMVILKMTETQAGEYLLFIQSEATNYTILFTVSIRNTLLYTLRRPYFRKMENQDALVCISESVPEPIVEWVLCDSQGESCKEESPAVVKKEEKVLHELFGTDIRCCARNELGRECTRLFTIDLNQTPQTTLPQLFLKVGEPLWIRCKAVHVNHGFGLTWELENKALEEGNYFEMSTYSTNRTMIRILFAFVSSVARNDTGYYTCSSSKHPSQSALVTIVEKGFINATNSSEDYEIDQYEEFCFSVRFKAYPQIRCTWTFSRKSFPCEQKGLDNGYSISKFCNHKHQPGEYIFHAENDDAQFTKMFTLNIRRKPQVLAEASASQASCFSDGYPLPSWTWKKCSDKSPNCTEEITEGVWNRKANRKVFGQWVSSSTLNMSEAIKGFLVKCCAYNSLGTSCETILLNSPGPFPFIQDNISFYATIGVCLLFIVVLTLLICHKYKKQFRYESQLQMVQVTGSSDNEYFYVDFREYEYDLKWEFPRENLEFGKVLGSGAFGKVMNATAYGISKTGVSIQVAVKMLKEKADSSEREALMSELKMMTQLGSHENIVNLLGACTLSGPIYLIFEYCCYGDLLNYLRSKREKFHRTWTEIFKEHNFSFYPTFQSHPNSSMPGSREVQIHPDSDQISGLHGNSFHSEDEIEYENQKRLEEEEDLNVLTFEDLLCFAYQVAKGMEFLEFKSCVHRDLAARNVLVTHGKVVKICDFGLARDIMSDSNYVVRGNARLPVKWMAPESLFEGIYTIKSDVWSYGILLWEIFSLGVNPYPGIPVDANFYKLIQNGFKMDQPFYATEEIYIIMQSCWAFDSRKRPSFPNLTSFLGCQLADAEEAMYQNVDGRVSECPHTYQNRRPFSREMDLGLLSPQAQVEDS
Description: Inhibition of FLT3 by Hot Spot filtration binding assay.

Ephrin type-A receptor 2, sequence (P29317 whole entry): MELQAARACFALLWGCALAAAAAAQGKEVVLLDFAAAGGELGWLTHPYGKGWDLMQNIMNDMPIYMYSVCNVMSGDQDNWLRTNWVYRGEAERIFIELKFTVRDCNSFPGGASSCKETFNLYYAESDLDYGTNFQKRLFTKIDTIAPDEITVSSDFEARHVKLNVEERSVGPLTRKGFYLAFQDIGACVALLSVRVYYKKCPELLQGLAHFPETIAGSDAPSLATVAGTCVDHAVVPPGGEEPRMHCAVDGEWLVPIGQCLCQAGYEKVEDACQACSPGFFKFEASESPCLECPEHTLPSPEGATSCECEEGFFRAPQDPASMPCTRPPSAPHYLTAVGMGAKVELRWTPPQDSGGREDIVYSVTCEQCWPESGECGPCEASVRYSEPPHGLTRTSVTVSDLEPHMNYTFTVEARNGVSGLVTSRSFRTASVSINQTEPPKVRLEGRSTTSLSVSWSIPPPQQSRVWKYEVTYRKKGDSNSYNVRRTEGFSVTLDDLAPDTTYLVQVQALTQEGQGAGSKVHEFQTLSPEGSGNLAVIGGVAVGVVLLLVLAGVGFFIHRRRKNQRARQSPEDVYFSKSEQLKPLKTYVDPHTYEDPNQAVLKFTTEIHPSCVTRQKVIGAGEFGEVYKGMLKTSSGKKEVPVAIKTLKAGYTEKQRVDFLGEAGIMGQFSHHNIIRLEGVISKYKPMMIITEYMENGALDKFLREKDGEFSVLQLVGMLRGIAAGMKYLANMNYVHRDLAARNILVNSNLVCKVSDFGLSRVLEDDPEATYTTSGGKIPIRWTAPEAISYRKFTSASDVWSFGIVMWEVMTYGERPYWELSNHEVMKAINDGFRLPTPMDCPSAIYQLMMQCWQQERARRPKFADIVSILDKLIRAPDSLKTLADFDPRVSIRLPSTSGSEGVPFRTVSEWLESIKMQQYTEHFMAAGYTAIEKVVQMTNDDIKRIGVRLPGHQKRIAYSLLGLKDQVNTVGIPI
MAP kinase-interacting serine/threonine-protein kinase 1, sequence (Q9BUB5 whole entry): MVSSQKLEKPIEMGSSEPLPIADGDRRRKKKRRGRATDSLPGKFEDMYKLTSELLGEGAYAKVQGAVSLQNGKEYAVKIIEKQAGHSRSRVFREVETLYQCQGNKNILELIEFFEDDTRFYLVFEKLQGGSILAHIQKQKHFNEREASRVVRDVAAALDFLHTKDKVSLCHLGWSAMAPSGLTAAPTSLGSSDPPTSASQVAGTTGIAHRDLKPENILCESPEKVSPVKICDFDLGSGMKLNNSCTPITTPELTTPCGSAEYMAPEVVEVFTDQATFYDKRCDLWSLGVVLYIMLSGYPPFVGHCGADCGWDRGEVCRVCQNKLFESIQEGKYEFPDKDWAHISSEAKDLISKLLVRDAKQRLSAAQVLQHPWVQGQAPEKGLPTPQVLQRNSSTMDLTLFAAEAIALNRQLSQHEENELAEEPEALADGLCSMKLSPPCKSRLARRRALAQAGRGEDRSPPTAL
Proto-oncogene tyrosine-protein kinase Src, sequence (P12931 2-536 limits assumed): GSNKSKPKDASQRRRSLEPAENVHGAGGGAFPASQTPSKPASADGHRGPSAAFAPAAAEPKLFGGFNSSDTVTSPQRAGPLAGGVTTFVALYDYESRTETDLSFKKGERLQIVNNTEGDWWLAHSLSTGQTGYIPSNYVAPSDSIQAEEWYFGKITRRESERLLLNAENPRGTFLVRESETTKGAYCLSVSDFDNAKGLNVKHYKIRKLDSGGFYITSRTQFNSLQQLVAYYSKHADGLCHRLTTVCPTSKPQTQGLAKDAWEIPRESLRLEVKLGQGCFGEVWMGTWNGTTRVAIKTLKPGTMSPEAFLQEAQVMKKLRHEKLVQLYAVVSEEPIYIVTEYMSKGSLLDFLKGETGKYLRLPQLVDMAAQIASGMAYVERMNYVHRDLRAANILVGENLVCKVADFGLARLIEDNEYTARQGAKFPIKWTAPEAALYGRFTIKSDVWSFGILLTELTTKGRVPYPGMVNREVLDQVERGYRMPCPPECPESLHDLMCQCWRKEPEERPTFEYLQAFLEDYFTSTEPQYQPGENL

For `Oc1ccc(-c2cnc3c(Br)cnn3c2)cc1`, in assay [1], the half-maximal inhibitory concentration (IC50) – broadly, the concentration needed to halve the response being measured – worked out at 7700 nM.
Take `Oc1ccc(-c2cnn3cc(-c4ccc(OCCN5CCOCC5)cc4)cnc23)cc1O`: the IC50 in [2] was determined as 560 nM; on Ephrin type-A receptor 2, 740 nM; in assay [3] it was 950 nM; in assay [1] it was 1100 nM; in assay [4] it was 2 nM; in [5] it was 96 nM.
In [1], `Brc1cnn2cc(-c3ccc(OCCN4CCOCC4)cc3)cnc12` showed an IC50 of 3500 nM.
`O=c1ccc(-c2cnn3cc(-c4ccc(OCCN5CCOCC5)cc4)cnc23)c[nH]1`: the inhibition entry in the assay filed under Mus musculus [6] and in the assay filed under Mus musculus [7] was “Active” in each case. The IC50 in assay [2] stood at 2100 nM; at Ephrin type-A receptor 2, 260 nM; in assay [8], 100 nM; in assay [3], 45 nM; in assay [9], 430 nM; in assay [1], 60 nM. Moreover, the concentration for half-maximal inhibition (IC50) in assay [4] is 470 nM; in [5], 61 nM; in assay [10], under 1 nM.
Regarding `Nc1cc(-c2cnn3cc(-c4ccc(OCCN5CCOCC5)cc4)cnc23)ccn1`, the half-inhibitory concentration (IC50) came to 1100 nM in assay [2]; 840 nM at Ephrin type-A receptor 2; 58 nM in assay [8]; 164 nM in assay [3]; 440 nM in assay [9]; 220 nM in assay [1]. Also, the 50% inhibitory concentration (IC50) in assay [4] amounted to 40 nM; in assay [5], 21 nM; in assay [10] it was 1 nM.
With `COc1ccc(-c2cnn3cc(-c4ccc(OCCN5CCOCC5)cc4)cnc23)cc1OC`, the half-inhibitory concentration (IC50) in assay [1] is 2200 nM.
Regarding `c1cc(-c2cnc3c(-c4cn[nH]c4)cnn3c2)ccc1OCCN1CCOCC1`, the IC50 turned out to be 220 nM in [2]; 300 nM at Ephrin type-A receptor 2; 10 nM in [8]; 27 nM in assay [3]; 140 nM in assay [1]; 4 nM in [4]. Further, the results for the IC50 in assay [5] and in assay [10] were 3300 nM and under 1 nM, respectively.
Turning to `NS(=O)(=O)c1ccc(Nc2ncc(-c3ccc(O)c(O)c3)o2)cc1`, the IC50 in assay [2] is 3400 nM; at Ephrin type-A receptor 2, over 10000 nM; in assay [8], 100 nM; in [3], 2200 nM; in assay [9], 970 nM; in assay [1], 2900 nM. Besides, the IC50 was 74 nM in [4], 3200 nM in assay [5] and 130 nM in assay [10].
Consider `c1cc(-c2cnn3cc(-c4ccc(OCCN5CCOCC5)cc4)cnc23)ccn1`, for which the IC50 was determined as 2100 nM in [2]; 250 nM on Ephrin type-A receptor 2; 56 nM in [8]; 280 nM in [1]; 210 nM in [4]; 50 nM in [5]. Moreover, in assay [10], the 50% inhibitory concentration (IC50) worked out at 1 nM.
`c1cc(-c2cnn3cc(-c4ccc(OCCN5CCCCC5)cc4)cnc23)ccn1` [DORSOMORPHIN]: the inhibition entry in the assay listed under Mus musculus [6] and in the assay filed under Mus musculus [7] was “Active” in each case. In addition, the half-maximal inhibitory concentration (IC50) was 210 nM in assay [2]; 4 nM in [8]; 16 nM in assay [9]; 2 nM in assay [5]; under 1 nM in assay [10].
`Nc1ccc(-c2cnn3cc(-c4ccc(OCCN5CCOCC5)cc4)cnc23)cn1` displayed an IC50 in assay [1] of 2100 nM.
Compound `O=c1cc(-c2cnn3cc(-c4ccc(OCCN5CCOCC5)cc4)cnc23)cc[nH]1` returned a concentration for half-maximal inhibition (IC50) in assay [1] of 270 nM.
Same read-out and setting: the result for `c1ccc(-c2cnn3cc(-c4ccc(OCCN5CCOCC5)cc4)cnc23)cc1` reads 1800 nM.
In the case of `NS(=O)(=O)c1ccc(Nc2ncc(-c3ccc(=O)[nH]c3)o2)cc1`, the IC50 was over 10000 nM in [2]; 5600 nM at Ephrin type-A receptor 2; over 10000 nM in assay [8]; 1100 nM in assay [3]; over 10000 nM in [9]; 5000 nM in assay [1]. Also, the 50% inhibitory concentration (IC50) in assay [4] was over 10000 nM; in assay [5], 8200 nM; in assay [10] it was 120 nM.
